Eight molecules from ChEMBL document CHEMBL1759956, “Rhodium(II) acetate-catalyzed stereoselective synthesis, SAR and anti-HIV activity of novel oxindoles bearing cyclopropane ring” (Eur J Med Chem, 2011) can be followed below.

The structures appear in SMILES notation.

Data set [1] in a line: Cytotoxicity against human TZM-bl cells assessed as cell viability at 50 ug after 48 hrs by MTT assay. It counts as cell-based. The note with it: read-out: Activity. In a few lines:
(§1)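 TZM-bl cells, 3 × 10³ per well, incubated 48 h at 37 °C in 5% CO₂ with or without compound. MTT (5 mg/mL reagent) added for 3 h, then solubilised in 20% SDS/50% DMF in PBS. OD read at 570 nm with 690 nm reference. Viability = [(OD treated − OD virus control)/(OD uninfected − OD virus control)] × 100.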
(Formazan colour is commonly taken as a measure of viable cells.)

The nature of data set [2]: Cytotoxicity against human TZM-bl cells assessed as cell viability at 20 ug after 48 hrs by MTT assay. It is filed as cell-based. The note with it: read-out: Activity. The procedure, abridged: as §1
A short description of data set [3]: Cytotoxicity against human TZM-bl cells assessed as cell viability at 10 ug after 48 hrs by MTT assay. It is filed as cell-based. The note with it: read-out: Activity. In a few lines:
as §1

Data set [4] is described as follows: Cytotoxicity against human TZM-bl cells assessed as cell viability at 100 ug after 48 hrs by MTT assay. It is filed as cell-based. The note with it: read-out: Activity. The procedure, abridged:
as §1

Data set [5] can be described thus: Cytotoxicity against human CEM cells expressing green fluorescent protein assessed as cell viability at 10 ug after 48 hrs by MTT assay. It counts as cell-based, CCRF-CEM. The note with it: read-out: Activity.
Data set [6] in a line: Cytotoxicity against human CEM cells expressing green fluorescent protein assessed as cell viability at 20 ug after 48 hrs by MTT assay. It is filed as cell-based, CCRF-CEM. The note with it: read-out: Activity.
Data set [7] in a line: Cytotoxicity against human CEM cells expressing green fluorescent protein assessed as cell viability at 50 ug after 48 hrs by MTT assay. It is filed as cell-based, CCRF-CEM. The note with it: read-out: Activity.
Data set [8] can be described thus: Cytotoxicity against human CEM cells expressing green fluorescent protein assessed as cell viability at 100 ug after 48 hrs by MTT assay. It counts as cell-based, CCRF-CEM. The note with it: read-out: Activity.
Data set [9] concerns Human immunodeficiency virus 1. In words: Antiviral activity against 0.025 MOI Human immunodeficiency virus 1 infected in human TZM-bl cells at 2 ug/ml after 48 hrs by beta-galactosidase assay. The note with it: Human immunodeficiency virus 1, TZM-bl. It counts as functional. In a few lines: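 TZM-bl cells, 2.0 × 10⁵ per well, cultured overnight at 37 °C in 5% CO₂. Virus with treatments added for 4 h. Cells then washed twice in serum-free DMEM and refed with DMEM + 10% FCS. Compounds re-added and cells incubated 48 h. Cells fixed in 1% glutaraldehyde for 10 min and stained 24 h at 37 °C. Blue foci counted microscopically; % inhibition = 100 − (foci treated/foci untreated infected × 100). AZT positive control.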

In data set [10] the test system is Human immunodeficiency virus 1. Description: Antiviral activity against 0.05 MOI Human immunodeficiency virus 1 NL4.3 infected in human CEM cells expressing green fluorescent protein at 20 ug/ml after 8 days by fluorometric analysis. It counts as functional. The note with it: Human immunodeficiency virus 1, NL4.3, CCRF-CEM, 192 h. The procedure, abridged: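 CEM-GFP cells seeded at 2.0 × 10⁵ cells/mL with compounds in duplicate. AZT ([…]) was the positive control; 50% ethanol and distilled water were vehicle controls. Cells incubated at 37 °C in 5% CO₂. On day 5, 0.4 mL of suspension was replaced with 1 mL fresh medium and compounds were re-added, then incubation continued. % inhibition = 100 − (GFP fluorescence treated/untreated infected × 100).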

A short description of data set [11]: Partition coefficient, log P of the compound. It counts as physicochemical. The note with it: octanol/water.

For the molecule `O=C1Nc2ccc([N+](=O)[O-])cc2[C@]12C[C@H]2CO`, the viability at 48 h, 50 ug in data set [1] turned out to be 104%; in data set [7], 122%. The viability at 48 h, 20 ug is 107% in data set [2] and 127% in data set [6]. For the same molecule, the viability at 48 h, 10 ug stood at 100% in [3] and 119% in data set [5]. Moreover, the viability at 48 h, 100 ug in [4] was found to be 109%; in data set [8], 116%. Besides, 2 µg/mL produced 5% inhibition in data set [9]. For the same molecule, the inhibition at 20 µg/mL in [10] is 3%. In addition, the logP in [11] stood at 0.54.
For `O=C1Nc2ccc([N+](=O)[O-])cc2[C@]12C[C@H]2CCl`, the viability at 48 h, 50 ug in data set [1] turned out to be 101%; in [7], 103%. For the same molecule, the viability at 48 h, 20 ug in [2] worked out at 102%; in data set [6], 118%. The viability at 48 h, 10 ug in data set [3] came to 102%; in [5], 101%. Besides, the viability at 48 h, 100 ug in [4] was 92%; in data set [8], 76%. 2 µg/mL produced 6% inhibition in data set [9]. At 20 µg/mL the inhibition in [10] was 4%. Moreover, in data set [11], the logP stood at 1.84.
With `O=C1Nc2ccc(OC(F)(F)F)cc2[C@]12C[C@H]2CCl`, the viability at 48 h, 50 ug in data set [1] was 66%; in data set [7], 37%. Moreover, the viability at 48 h, 20 ug is 95% in data set [2] and 74% in [6]. The viability at 48 h, 10 ug in data set [3] is 91%; in [5], 94%. The viability at 48 h, 100 ug came out at 60% in data set [4] and 2% in data set [8]. The molecule further gave an inhibition at 2 µg/mL in data set [9] of 9%. Testing at 20 µg/mL in data set [10] gave an inhibition of 3%. The molecule also displayed a lipophilicity (logP) in [11] of 3.48.
Consider `O=C1Nc2ccc(OC(F)(F)F)cc2[C@]12C[C@H]2CO`, for which the viability at 48 h, 50 ug in data set [1] was determined as 62%; in data set [7] it was 33%. The viability at 48 h, 20 ug in data set [2] stood at 93%; in data set [6], 72%. In addition, the viability at 48 h, 10 ug in data set [3] was determined as 90%; in data set [5] it was 91%. In addition, the viability at 48 h, 100 ug is 60% in data set [4] and 3% in data set [8]. In addition, testing at 2 µg/mL in data set [9] gave an inhibition of 10%. This molecule yielded an inhibition at 20 µg/mL in [10] of 7%. Further, in data set [11], the log partition coefficient (logP) was found to be 1.89.
With `Cc1ccc2c(c1)[C@]1(C[C@H]1CCl)C(=O)N2`, the figures for the viability at 48 h, 50 ug in data set [1] and in data set [7] were 88% and 85%, respectively. For the same molecule, the viability at 48 h, 20 ug is 91% in data set [2] and 89% in [6]. In addition, the viability at 48 h, 10 ug in data set [3] was 93%; in data set [5], 92%. Also, the viability at 48 h, 100 ug in data set [4] stood at 87%; in [8] it was 81%. The molecule also had an inhibition at 2 µg/mL in [9] of 8%. The same molecule showed an inhibition at 20 µg/mL in [10] of 5%. Besides, the logP in data set [11] came out at 2.44.
Regarding `Cc1ccc2c(c1)[C@]1(C[C@H]1CO)C(=O)N2`, the viability at 48 h, 50 ug in data set [1] amounted to 95%; in [7] it was 100%. Besides, the values for the viability at 48 h, 20 ug in data set [2] and in data set [6] were 100% and 101%, respectively. Besides, the viability at 48 h, 10 ug in [3] is 102%; in [5], 105%. Further, the viability at 48 h, 100 ug in [4] is 93%; in [8] it was 100%. This molecule gave an inhibition at 2 µg/mL in [9] of 6%. In [10], this molecule displayed an inhibition at 20 µg/mL of 3%. Further, the logP in data set [11] was 1.21.
Take `O=C1Nc2ccccc2[C@]12C[C@H]2CO`: the viability at 48 h, 50 ug in data set [1] and in data set [7] was 92% in each case. Further, the values for the viability at 48 h, 20 ug in data set [2] and in data set [6] were 98% and 95%, respectively. Also, the viability at 48 h, 10 ug is 99% in [3] and 96% in data set [5]. Moreover, the values for the viability at 48 h, 100 ug in [4] and in [8] were 89% and 90%, respectively. Further, the inhibition at 2 µg/mL in data set [9] was determined as 4%. For the same molecule, the inhibition at 20 µg/mL in data set [10] came to 6%. The molecule further came in with a logP in data set [11] of 2.19.
Turning to `O=C1Nc2ccccc2[C@]12C[C@H]2CCl`, the viability at 48 h, 50 ug in [1] turned out to be 87%; in data set [7], 83%. The results for the viability at 48 h, 20 ug in [2] and in [6] were 92% and 87%, respectively. Besides, the viability at 48 h, 10 ug in data set [3] was determined as 93%; in [5], 91%. The viability at 48 h, 100 ug in data set [4] turned out to be 86%; in [8], 88%. For the same molecule, testing at 2 µg/mL in data set [9] gave an inhibition of 7%. The inhibition at 20 µg/mL in [10] was found to be 2%. Also, in data set [11], the logP is 1.95.

Broadly, the inhibition is the change of the read-out against control, counted positive when it falls. As usually defined, the logP is a log measure of how a compound divides between an organic and an aqueous phase. Read a low logP as a more hydrophilic compound.
